High-throughput results from PubChem BioAssay.
Compounds with a hit are over-represented: about 1.9% of the library has one in this group of screens.
M5 ag = agonists of human muscarinic M5 receptor (CHRM5); P08912; activation, % at 3 µM; hit rate 0.19% among 360,000; CHO-K1 hM5 cells, Fluo-8 calcium fluorescence; 0% DMSO wells, 100% maximal acetylcholine response;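 active means activation above the run's mean over test compounds plus 3 SD, cut at about 23% in these data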;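 further: signal is peak over basal fluorescence ratio across the kinetic read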
Target sequence (P08912 whole entry, looked up): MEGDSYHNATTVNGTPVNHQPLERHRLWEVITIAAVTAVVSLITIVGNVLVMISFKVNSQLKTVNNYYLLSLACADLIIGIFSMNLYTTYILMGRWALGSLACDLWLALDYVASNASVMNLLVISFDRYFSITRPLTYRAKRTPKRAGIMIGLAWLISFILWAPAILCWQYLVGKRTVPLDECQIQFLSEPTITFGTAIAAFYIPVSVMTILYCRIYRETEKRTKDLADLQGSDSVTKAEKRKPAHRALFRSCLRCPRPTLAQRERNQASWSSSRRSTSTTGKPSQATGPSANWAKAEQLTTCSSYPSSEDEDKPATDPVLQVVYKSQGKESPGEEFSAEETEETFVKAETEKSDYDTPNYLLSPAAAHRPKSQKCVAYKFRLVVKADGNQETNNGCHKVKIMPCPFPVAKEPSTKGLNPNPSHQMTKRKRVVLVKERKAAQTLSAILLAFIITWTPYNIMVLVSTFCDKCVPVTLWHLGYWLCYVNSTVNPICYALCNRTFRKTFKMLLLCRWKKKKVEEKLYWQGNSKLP
M4 PAM = potentiates acetylcholine response at human M4 receptor | CHO-K1 hM4/Gqi5, Fluo-8 calcium fluorescence, ACh EC20; 0% = ACh EC20, 100% = maximal ACh | hit rate 0.4% among 360,000 | activation, % at 3 µM | P08173;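 active means activation above its plate's cutoff, the mean activation of sample wells plus 3 SD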
CHRM5 antagonist = antagonists of human muscarinic M5 receptor (CHRM5). P08912. CHO-hM5 cells, Fluo-8 calcium fluorescence, ACh EC80. inhibition, % at 3 µM. hit rate 0.59% among 360,000;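 active means inhibition above a per-plate cutoff, the mean of that plate's test compounds plus 3 SD, cut at about 27% in these data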
CHRM4 agonist = CHRM4 agonism in calcium assay; hit rate 0.14% among 360,000; P08173; CHO-K1 hM4/Gqi5, Fluo-8 calcium fluorescence; vehicle 0%, full acetylcholine response 100%; activation, % at 3 µM; AID 624127;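 active means activation above the run mean over all test wells plus 3 SD, cut at about 32% in these data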;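 further: peak over basal fluorescence ratio per well then scaled between controls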
CHRM4 antagonist = blocks acetylcholine activation of human M4 receptor; AID 624125; inhibition, % at 3 µM; hit rate 0.73% among 360,000; P08173; CHO-hM4 cells, ACh EC80, Fluo-8 calcium fluorescence;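 active means inhibition above its plate's cutoff, the mean inhibition of sample wells plus 3 SD, cut at about 27% in these data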
M5 PAM = positive allosteric modulators of human muscarinic M5 receptor. CHO-K1 hM5, Fluo-8 calcium, ACh EC20 PAM; 0% = ACh EC20, 100% = ACh EC100. P08912. hit rate 0.3% among 360,000. AID 624038. activation, % at 3 µM;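 active means activation above the run cutoff, the mean activation of all test compounds plus 3 SD, cut at about 18% in these data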
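Assay system – human M5 receptor in CHO-K1 cells · Read-out – % activation, ACh-normalized · Technique – Fluo-8 calcium fluorescence · Dosing – single-point, 3 µM nominal · Incubation – Fluo-8 loading 80 min at 37 °C plus 30 min room temperature · Repeats – singlicate, one well per test compound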
A number is an active result; n = inactive; ! = a repeat was not active.

SMILES	M5 ag	M4 PAM	CHRM5 antagonist	CHRM4 agonist	CHRM4 antagonist	M5 PAM
Cc1ccc2c(C)c(C(=O)NCc3ccc(S(N)(=O)=O)cc3)oc2c1C	n	n	n	n	n	27
C(=N\n1cnnc1)/c1ccc(OCc2ccccc2)cc1	n	n	n	n	n	n
O=C(NN1C(=O)/C(=C/c2ccc(O)cc2)SC1=S)c1cccc(O)c1	25.1	n	n	n	n	n
CCCN(CCC)Cc1c(C(=O)N/N=C/c2ccoc2)nnn1-c1nonc1N	n	n	n	n	n	n
CC(C(=O)NCc1cccs1)N1CCN(S(=O)(=O)c2ccc3c(c2)OCCCO3)CC1 (centres undefined)	n	n	n	n	n	n
O=C1NC(=Nc2ccccc2)S/C1=C\c1cccnc1	n	n	n	n	n	n
COc1ccccc1C(CC(=O)c1ccccc1)CC(=O)c1ccccc1	n	n	n	n	n	n
Cc1ccc(NC(=O)C2=NNC(=O)CC2)cc1S(=O)(=O)Nc1ccc(SC(F)F)cc1	n	n	n	n	n	n
CCN(C(=O)COC(=O)c1cc(=O)c2ccccc2o1)c1c(N)n(Cc2ccccc2)c(=O)[nH]c1=O	n	n	n	n	n	n
O=C1C2C3c4ccccc4C(c4ccccc43)[C@@H]2C(=O)N1c1ccccn1 (some centres undefined)	n	n	n	n	n	n
O=C(NCc1cccnc1)c1cccc2c1C(=O)N(Cc1cccnc1)C2	n	n	n	n	n	19
COC(=O)Cc1ccc(OC2(C)CCN(Cc3ccccc3OC(F)F)C2)cc1 (centres undefined)	n	n	n	n	55	n
COc1ccc(S(=O)(=O)Nc2c(C(=O)O)[nH]c3ccc(OC)cc23)cc1	n	n	n	n	n	n
Cc1ccc(S(=O)(=O)N2CCCCC2)cc1C(=O)NCCCN1CCOCC1	n	n	n	n	n	n
Cc1ccsc1C(=O)N1CCN(S(=O)(=O)c2cccs2)CC1	n	n	n	n	n	n
Cn1nc(C(C)(C)C)cc1NC(=O)Nc1cc(Cl)cc(Cl)c1	n	n	34	n	n	n
Cc1ccccc1Cc1c(C)nc2nc(SCC(=O)NCCCN3CCCCC3)nn2c1C	n	n	n	n	n	n
CC[N+](C)(CC)CCC/C(=N/O)C(O)(c1ccccc1)c1ccccc1	n	n	n	n	33	n
COc1cccc(CNC(=O)Cn2nc(C)c([N+](=O)[O-])c2C)c1	n	n	n	n	n	21
Cc1ccc(C)c(NC(=O)C(NCC(C)(C)N2CCOCC2)c2ccccc2)c1 (centres undefined)	n	n	n	n	76	n
O=C(Nc1cnn(Cc2ccc(Cl)cc2Cl)c1)c1noc2c1CCCC2	n	n	n	n	n	n
CC(C)Oc1cccc(-c2cc(C(=O)N3CCN(c4ncccn4)CC3)c3ccccc3n2)c1	n	n	n	n	34	n
Cc1ccc(S(=O)(=O)N2CCCC2c2nc3ccccc3s2)cc1 (centres undefined)	n	n	n	n	n	18
Cc1ccc(S(=O)(=O)/N=C2/NC(=O)/C(=C\c3cc(Br)cc(Br)c3O)S2)cc1	35	n	n	n	n	n
CCOc1ccc(NS(=O)(=O)c2ccc(C(=O)NCC(c3cccs3)N3CCOCC3)cc2)cc1 (centres undefined)	50	n	n	39	n	n
SMILES	M5 ag	M4 PAM	CHRM5 antagonist	CHRM4 agonist	CHRM4 antagonist	M5 PAM
CCC(C)C(NC(=O)C1CCC(C)CC1)C(=O)NC(C(=O)OC)C(C)C (centres undefined)	n	20	n	n	n	n
CC(C)c1ccc(CN2CCC(Oc3ccc(C(=O)N4CCCC4)cc3)CC2)cc1	n	n	30	n	31	n
COc1ccc(CN2CCN(C(=O)CC(C)C)CC2)c2ccccc12	n	n	n	n	n	42
CCOc1ccc(CCNC(=O)c2ccc(=O)[nH]c2)cc1OCC	n	n	n	n	n	n
COC(=O)c1c(-c2ccncc2)csc1NC(=O)c1ccoc1C	n	48	n	n	32	n
O=c1c2cc(F)ccc2sn1-c1ccccc1	23.8	n	n	n	n	n
CN1CCN(CCCN2c3ccccc3Sc3ccc(C(F)(F)F)cc32)CC1	n	n	n	n	85!	n
O=C(CN1CCOCC1)N1c2ccccc2Sc2ccc(Cl)cc21	n	n	n	n	n	n
CC(=O)Nc1ccc(C(=O)OCC(=O)NCc2ccccc2)cc1	n	n	27	n	n	n
Cc1ccc(S(=O)(=O)Nc2ccccc2C(=O)Nc2nc(-c3ccc(F)cc3)cs2)cc1	n	n	38	n	n	n
CN(C)CCC[C@]1(c2ccc(F)cc2)OCc2cc(C#N)ccc21	n	n	n	n	n	n
CSCc1ccc(C(=O)NC2CC(C)(C)Cc3c2cnn3-c2ccc(F)cc2)o1 (centres undefined)	n	n	n	n	n	n
COc1ccc(-c2csc(N(CCCN(C)C)C(=O)c3ccc(F)cc3)n2)cc1	n	50	n	n	35	n
C=CCNC(=S)N/N=C/c1ccc(C)cc1C	n	n	n	n	n	21.2
CCC1CCCCN1CCCNS(=O)(=O)c1ccc2c(c1)oc(=O)n2C (centres undefined)	n	n	n	n	n	n
Cc1cccc2sc(N(CCCN(C)C)C(=O)c3ccc4ncsc4c3)nc12	n	34	n	n	30	n
N#CCc1ccc(OCCCN2CCC(C(O)(c3ccccc3)c3ccccc3)CC2)cc1	n	n	71	n	59	n
CN1CCCCC1CCN1c2ccccc2Sc2ccc(S(C)=O)cc21 (centres undefined)	n	n	98.4	n	88.0	n
COc1ccc(CN(CCNC(=O)CCCCC(=O)NCCN(Cc2ccc(OC)cc2)C(C)C)C(C)C)cc1	n	n	47.7	n	82.3	n
Cc1ccc(NC(=O)[C@@H]2O[C@H](CO)[C@@H](O)[C@H]2O)cc1C(F)(F)F	n	n	n	n	n	n
N#C/C(=C/c1ccc(N2CCOCC2)o1)C(=O)NC1CCCCC1	31	n	n	n	n	n
Cc1nc2ccccc2c(=O)n1NC(=O)c1ccc(Cl)c(Cl)c1	n	n	n	n	n	n
Cc1cccc(C)c1-n1nnnc1C1(C)CCC(=O)N1C1CC1 (centres undefined)	n	n	n	n	n	n
COC(CNC(=O)C1CCCN(S(=O)(=O)c2c(C)noc2/C=C/c2cccs2)C1)OC (centres undefined)	n	n	n	n	n	n
